An excerpt weighted towards active compounds, which were near 5.1% of everything screened.
NF-kB neuron act = activators of NF-kB expression in neurons, primary screen, cell-based, HTS. human neuronal cells, NF-kB reporter expression; stronger effect = higher value. 190,000 tested, 1.6% active. fold change at 12.5 µM. AID 1239, 2008; in the data active = fold change above about 3.3
STAT1 inh-1 = STAT1 signaling inhibitors, primary screen, cell-based, HTS, luciferase reporter; inhibition, % at 5.5 µM; NIH 3T3 STAT1-luciferase reporter, IFN-gamma, luminescence; AID 920, 2007; 200,000 tested, 0.35% active;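 active = inhibition above a set limit, the mean inhibition across all tested compounds plus 3 SD, cut at about 34% in these data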;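 note: 0% = IFN-gamma with DMSO and 100% = IFN-gamma with 300 µM nifuroxazide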
STAT3 act = IL-6 driven STAT3 reporter potentiators, primary screen, U3A cells, luciferase, luminescence, MLSCN library; activation (% of control), % at 5.6 µM; 190,000 tested, 0.91% active; AID 871, 2007; IL-6 STAT3-luciferase reporter; 100% = signal with IL-6 EC80 alone;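 active = activation above the screen-wide mean of compound activation plus 3 SD, cut at about 130% in these data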;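 note: 0% = background luminescence of wells with medium and substrate only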
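System – human U3A cells carrying STAT3-luciferase construct · Probe or stimulus – Interleukin-6, 33 ng/mL · Schedule – compound 1 h, then IL-6 6 h at 37 °C · Signal – luminescence from STAT3-driven luciferase reporter · Evaluation – percent of IL-6-only median luminescence · Benchmarks – IL-6-only high control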
STAT3 inh = IL-6 driven STAT3 reporter inhibitors, primary screen, U3A cells, luciferase, luminescence, MLSCN library | IL-6 STAT3-luciferase reporter; host cell line lacks STAT1 | inhibition, % at 5.5 µM | 190,000 tested, 0.89% active | AID 862, 2007;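 active = inhibition above the mean inhibition across all screened compounds plus 3 SD, cut at about 44% in these data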;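 note: 0% = DMSO only wells and 100% = 100 µM nifuroxazide control wells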
APP 5'UTR act = activators of APP 5'UTR luciferase reporter, primary screen, SH-SY5Y cells; AID 1276, 2008; SH-SY5Y APP 5'UTR luciferase reporter, luminescence; zero percent = DMSO vehicle wells; 190,000 tested, 1% active; activation, % at 2 µM;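 active = activation above a set limit, based on mean plus 3 SD of controls, cut at about 140% in these data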
STAT1 activator = STAT1 signaling activators, primary screen, cell-based, HTS, luciferase reporter. NIH 3T3 STAT1-luciferase reporter, IFN-gamma, luminescence; 100% = IFN-gamma alone, no compound. activation (% of control), % at 5.5 µM. 200,000 tested, 2.6% active;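 active = activation above the screen-wide mean activation plus 3 SD, cut at about 130% in these data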;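 note: raw ratio to IFN-gamma control signal so 100% means no change and 0% no light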
STAT1 inh-2 = STAT1 signaling inhibitors, confirmation, cell-based, HTS, luciferase reporter; shares compounds with STAT1 inh-1; NIH 3T3 STAT1-luciferase reporter, IFN-gamma, luminescence; inhibition, % at 5.5 µM; 200 tested, 55% active;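 active = triplicate mean inhibition exceeding the hit cutoff computed for the primary STAT1 screen, cut at about 35% in these data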;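 note: 0% = DMSO with IFN-gamma and 100% = 300 µM nifuroxazide with IFN-gamma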
NFkB inh = NF-kB reporter inhibitors, TNF-alpha stimulated, counter-screen for STAT1 inhibitor project, cell-based, HEK293T, luciferase luminescence. shares compounds with STAT1 inh-1. TNF-alpha induced. inhibition, % at 5.7 µM. 200 tested, 30% active. AID 1303, 2008;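 active = inhibition above the mean of solvent-only control wells plus 3 SD of those wells, cut at about 15% in these data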;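 note: 0% = DMSO with TNF-alpha and 100% = MG-132 control with TNF-alpha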
STAT3 inh 2 = STAT3 reporter inhibition by STAT1 hits, counter-screen for STAT1 inhibitor project, U3A cells, luciferase, luminescence, triplicate; shares compounds with STAT1 inh-1; IL-6 STAT3 luciferase reporter; cells lacking STAT1; AID 1310, 2008; inhibition, % at 5.7 µM; 200 tested, 20% active;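 active = inhibition above the mean of solvent-only control wells plus 3 SD, set per campaign, cut at about 25% in these data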;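 note: 0% = IL-6 plus DMSO and 100% = IL-6 plus nifuroxazide control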
STAT1 act conf = STAT1 signaling activators, confirmation, cell-based, HTS, luciferase reporter | shares compounds with STAT1 activator | NIH 3T3 STAT1-luciferase reporter, IFN-gamma potentiation, luminescence; 100% = IFN-gamma EC80 alone, no compound | activation (% of control), % at 5.7 µM | 1,200 tested, 97% active | AID 1262, 2008;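 active = activation above a set limit carried over from the earlier primary STAT1 screen, cut at about 140% in these data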;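 note: simple ratio to median IFN-gamma plus DMSO wells so 0% means no light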
NFkB act STAT1ct = NF-kB reporter activators, TNF-alpha stimulated, counter-screen for STAT1 activator project, cell-based, HEK293T, luciferase luminescence; shares compounds with STAT1 activator; 100% = TNF-alpha with vehicle only; activation (% of control), % at 5.7 µM; 1,200 tested, 43% active;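 active = activation above the mean of solvent-only control wells plus 3 SD, set per campaign, cut at about 130% in these data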;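 note: TNF-alpha given at a submaximal dose yielding about 80% of full reporter signal; values are well signal over median control so 100% means no change and 0% no light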
STAT3 act 2 = STAT3 reporter activation by STAT1 hits, confirmation, counter-screen for STAT1 activator project, U3A cells, luciferase, luminescence. shares compounds with STAT1 activator. IL-6; cells lack STAT1; 100 = IL-6 alone, no compound effect. activation (% of control), % at 5.7 µM. 1,200 tested, 46% active;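 active = activation above the solvent-only control well mean plus 3 SD, set per plate batch, cut at about 110% in these data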;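 note: 0% = no luminescence and 100% = median IL-6 plus DMSO wells; higher means more STAT3 reporter activation so hits are non-selective activators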
An asterisk follows results filed as active; nt = not tested or not shown.

SMILES	NF-kB neuron act	STAT1 inh-1	STAT3 act	STAT3 inh	APP 5'UTR act	STAT1 activator	STAT1 inh-2	NFkB inh	STAT3 inh 2	others
Nc1c(Cl)ncnc1N/N=C/c1ccc2ccccc2n1	0.41	-69.7	110.5	-14.1	-66.2	162.1*	nt	nt	nt	STAT1 act conf=161.2*;NFkB act STAT1ct=124.7;STAT3 act 2=138.3*
CC(NC(=O)c1cc2ccccc2o1)C(=O)O (stereo not drawn)	1.07	3.2	96.1	7.1	6.3	97.0	nt	nt	nt
COC(=O)Cc1c(O)ccn(Cc2ccc(OC)c(OC)c2)c1=O	1.05	-4.1	106.7	3.5	19.0	102.1	nt	nt	nt
OCCNCc1cccc(OCc2ccc(Cl)cc2)c1	0.83	-15.8	106.0	1.1	2.5	113.1	nt	nt	nt
CCC(C)Nc1nc(-c2cccc(OC)c2O)nc2ccccc12 (stereo not drawn)	0.4	-1.5	112.7	-7.1	-5.1	101.4	nt	nt	nt
Cc1ccc(NC(=O)c2cc(C)n(-c3cccc(C)c3)c2C)cc1	1.68	65.4*	89.0	15.7	62.8	42.6	4.8	0.4	-14.1
O=C(Cc1cccs1)N(c1ccccc1)C1C=CS(=O)(=O)C1 (stereo not drawn)	1.24	4.3	100.0	4.2	15.9	96.1	nt	nt	nt
COCCn1c(C)cc(C(=O)COc2ccc(C)nc2[N+](=O)[O-])c1C	0.46	35.9*	76.3	31.7	-1.9	66.0	-15.2	11.4	2.4
O=C(CCl)N(c1ccccc1)c1ccccc1	0.15	36.3*	76.5	31.4	-44.8	65.6	36.1*	24.2*	24.2
CCOC(=O)c1c(C)nc2sc3c(=O)n(-c4ccc(OC)cc4)nnc3c2c1-c1ccc(OC)cc1	0.81	49.6*	95.0	7.8	-7.9	55.7	47.9*	9.2	8.7
COc1ccc(NC(=O)/C(Cl)=C(/Cl)S(=O)Cc2ccc(Cl)cc2)cn1 (stereo not drawn)	0.18	-202.4	79.3	26.0	-95.9	291.5*	nt	nt	nt	STAT1 act conf=278.2*;NFkB act STAT1ct=46.9;STAT3 act 2=101.0
Cc1cc(C(F)(F)F)n2ncc(-c3cccc(Br)c3)c2n1	1.38	8.0	104.1	-1.4	18.5	91.5	nt	nt	nt
O=C(O)c1cc(N/N=C/c2ccc3c(c2)OCO3)ccc1Cl	1.05	18.7	121.6	-16.4	121.0	81.7	nt	nt	nt
O=C1NC(c2ccc(Br)cc2)Nc2sc3c(c21)CCC3 (stereo not drawn)	1.41	-3.7	93.5	11.8	19.1	103.4	nt	nt	nt
COc1ccc2[nH]c3c(=O)n4c(nc3c2c1)SCCC4	1.1	37.3*	82.9	25.0	12.7	66.0	11.5	-3.7	17.0
Cc1cc(O)ccc1N1C(=O)c2cccc3cc([N+](=O)[O-])cc(c23)C1=O	1.4	46.4*	87.0	16.8	6.0	55.9	30.2	0.0	9.4

Bioassay records (PubChem)
